The structures appear in SMILES notation.

This is an account of results in ChEMBL document CHEMBL4385606, “3,5,7-Substituted Pyrazolo[4,3- d]pyrimidine Inhibitors of Cyclin-Dependent Kinases and Their Evaluation in Lymphoma Models” (J Med Chem, 2019).

Test [1] in a line: Antiproliferative activity against human OCI-Ly2 cells measured after 72 hrs by calcein AM dye-based fluorescence assay. The test is classed as functional. The method, boiled down:
(§1)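 Cells exposed in triplicate to six concentrations for 72 h; calcein AM added for 1 h, live-cell fluorescence read at 485/538 nm (ex/em). GI50 taken from dose-response curves.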

Test [2] in a line: Antiproliferative activity against human Mino cells measured after 72 hrs by calcein AM dye-based fluorescence assay. The test is classed as functional. The method, boiled down:
as §1

The next test relates to HT. The test can be described thus: Antiproliferative activity against human HT cells measured after 72 hrs by calcein AM dye-based fluorescence assay. The test is classed as functional. The method, boiled down: as §1
Test [3] has as its target Cyclin-dependent kinase 2/cyclin E1 (Homo sapiens, UniProt P24941). The test can be described thus: Inhibition of His-tagged CDK2/Cyclin-E1 (unknown origin) expressed in baculovirus infected Sf9 insect cells using histone H1 as substrate measured in presence of [gamma-33P]ATP. In kind it is cell-based.
In test [4] the target is Cyclin-dependent kinase 4/cyclin D1 (Homo sapiens, UniProt P11802). Put plainly: Inhibition of recombinant human N-terminal GST-fused CDK4 (S4 to E303 residues)/cyclin D1 (Q4 to I295 residues) expressed in baculovirus infected Sf9 insect cells using RPPTLSPIPHIPR as substrate measured in presence of [gamma-33P]ATP. The method, boiled down: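 CDK/cyclin complexes tested in triplicate at minimum; IC50 values reported from those replicate determinations.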

A further test concerns the target CDK9/cyclin T1 (Homo sapiens, UniProt P50750). The test can be described thus: Inhibition of recombinant human N-terminal GST-His6-fused CDK9 (M1 to F372 residues)/N-terminal His6-tagged cyclin T1 (M1 to K726 residues) expressed in baculovirus infected Sf9 insect cells using (YSPTSPS)2KK as substrate measured in presence of [gamma-33P]ATP.

CDK9/cyclin T1, sequence (O60563 whole entry, the tested form may be a part): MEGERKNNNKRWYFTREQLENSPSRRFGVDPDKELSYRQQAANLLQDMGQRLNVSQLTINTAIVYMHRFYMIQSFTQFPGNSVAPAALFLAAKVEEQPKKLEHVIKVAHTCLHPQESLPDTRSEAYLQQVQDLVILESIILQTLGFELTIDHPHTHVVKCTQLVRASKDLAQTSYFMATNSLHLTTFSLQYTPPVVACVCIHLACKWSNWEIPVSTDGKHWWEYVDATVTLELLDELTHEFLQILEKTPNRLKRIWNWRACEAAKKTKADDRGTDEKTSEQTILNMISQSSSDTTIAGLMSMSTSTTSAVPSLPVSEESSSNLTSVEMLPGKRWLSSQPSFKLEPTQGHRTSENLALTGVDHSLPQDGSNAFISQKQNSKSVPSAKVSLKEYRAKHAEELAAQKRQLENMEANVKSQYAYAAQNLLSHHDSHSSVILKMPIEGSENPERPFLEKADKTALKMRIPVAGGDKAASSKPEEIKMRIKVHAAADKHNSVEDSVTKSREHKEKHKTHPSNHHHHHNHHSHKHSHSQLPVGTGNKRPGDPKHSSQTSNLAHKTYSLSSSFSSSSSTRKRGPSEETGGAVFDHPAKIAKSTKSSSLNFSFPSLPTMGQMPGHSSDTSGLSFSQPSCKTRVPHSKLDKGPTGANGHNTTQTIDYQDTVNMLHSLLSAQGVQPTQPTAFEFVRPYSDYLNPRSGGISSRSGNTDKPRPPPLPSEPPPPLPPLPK
CDK9/cyclin T1, sequence (P50750 whole entry, the tested form may be a part): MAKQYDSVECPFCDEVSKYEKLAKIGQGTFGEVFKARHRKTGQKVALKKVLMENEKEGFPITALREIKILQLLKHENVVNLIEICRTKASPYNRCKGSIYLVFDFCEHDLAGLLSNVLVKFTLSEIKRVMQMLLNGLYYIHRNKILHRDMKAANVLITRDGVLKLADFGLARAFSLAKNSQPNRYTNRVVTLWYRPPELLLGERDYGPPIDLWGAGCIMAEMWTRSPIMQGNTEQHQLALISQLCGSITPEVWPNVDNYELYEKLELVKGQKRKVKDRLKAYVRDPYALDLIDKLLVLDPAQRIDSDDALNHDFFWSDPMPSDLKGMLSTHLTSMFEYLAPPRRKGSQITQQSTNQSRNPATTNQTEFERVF
Cyclin-dependent kinase 4/cyclin D1, sequence (P11802 whole entry, the tested form may be a part): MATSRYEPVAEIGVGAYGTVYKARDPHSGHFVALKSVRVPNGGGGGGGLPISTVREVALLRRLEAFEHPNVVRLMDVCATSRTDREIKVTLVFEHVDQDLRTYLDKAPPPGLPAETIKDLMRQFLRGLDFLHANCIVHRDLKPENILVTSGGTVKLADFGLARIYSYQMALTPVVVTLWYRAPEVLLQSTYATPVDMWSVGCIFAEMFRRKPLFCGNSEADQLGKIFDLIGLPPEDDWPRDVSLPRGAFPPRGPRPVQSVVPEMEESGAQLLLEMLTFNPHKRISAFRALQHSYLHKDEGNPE
Cyclin-dependent kinase 4/cyclin D1, sequence (P24385 whole entry, further chain, the tested form may be a part): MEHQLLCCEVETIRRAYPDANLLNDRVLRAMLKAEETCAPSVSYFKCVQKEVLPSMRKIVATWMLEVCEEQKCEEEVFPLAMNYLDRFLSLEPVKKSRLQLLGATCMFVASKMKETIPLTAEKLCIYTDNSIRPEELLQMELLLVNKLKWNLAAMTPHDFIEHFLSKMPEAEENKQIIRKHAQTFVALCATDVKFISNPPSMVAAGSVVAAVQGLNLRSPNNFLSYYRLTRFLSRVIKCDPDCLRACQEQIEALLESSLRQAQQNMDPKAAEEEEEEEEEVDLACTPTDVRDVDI

Regarding `CC(C)c1n[nH]c2c(NCc3ccc(-c4ccccn4)cc3)nc(SCCCN(C)C)nc12`, the GI50 was 109 nM in test [1], 76 nM in test [2] and 105 nM in the test on HT. Besides, the IC50 in test [3] amounted to 99 nM.

`CC(C)c1n[nH]c2c(NCc3ccc(-c4ccccn4)cc3)nc(SCC(O)CN3CCNCC3)nc12` (configuration not stated): the results for the GI50 (in test [1]; in test [2]; in the test with HT) were 435 nM, 767 nM and 332 nM, respectively. Also, the IC50 in test [3] came to 171 nM.

For `CC(C)c1n[nH]c2c(NCc3ccc(-c4ccccn4)cc3)nc(SC(CO)C(C)C)nc12` (configuration not stated), the GI50 in test [1] was 1000 nM; in test [2], 1310 nM; in the test with HT it was 980 nM. Further, the IC50 in test [3] turned out to be 77 nM.

Consider `COCSc1nc(NCc2ccc(-c3ccccn3)cc2)c2[nH]nc(C(C)C)c2n1`, for which the results for the GI50 (in test [1]; in test [2]; in the test on HT) were 285 nM, 243 nM and 340 nM, respectively. Moreover, the IC50 in test [3] was found to be 59 nM.

Regarding `CC(C)c1n[nH]c2c(NCc3ccc(-c4ccccn4)cc3)nc(SC3CCCCC3O)nc12` (configuration not stated), the GI50 in test [1] was 680 nM; in test [2], 530 nM; in the test with HT it was 636 nM. The IC50 in test [3] turned out to be 134 nM.

For `CNCCSc1nc(NCc2ccc(-c3ccccn3)cc2)c2[nH]nc(C(C)C)c2n1`, the figures for the 50% growth inhibitory concentration (GI50) (in test [1]; in test [2]; with HT) were 92 nM, 40 nM and 56 nM, respectively. Also, the IC50 in test [3] was 13 nM.

Consider `CC(=O)NCCSc1nc(NCc2ccc(-c3ccccn3)cc2)c2[nH]nc(C(C)C)c2n1`, for which the GI50 in test [1] was 54 nM; in test [2], 42 nM; with HT, 71 nM. Further, the half-inhibitory concentration (IC50) in test [3] was determined as 41 nM.

Take `CSc1nc(NCc2ccc(-c3ccccn3)cc2)c2[nH]nc(C(C)C)c2n1`: the values for the GI50 (in test [1]; in test [2]; in the test with HT) were 1210 nM, 1050 nM and 783 nM, respectively.

Take `CSCCSc1nc(NCc2ccc(-c3ccccn3)cc2)c2[nH]nc(C(C)C)c2n1`: the GI50 in test [1] is 668 nM; in test [2], 773 nM; with HT, 975 nM. In addition, the IC50 in test [3] worked out at 138 nM.

Take `CC(C)c1n[nH]c2c(NCc3ccc(-c4ccccn4)cc3)nc(SCCn3ccnc3)nc12`: the 50% growth inhibitory concentration (GI50) is 145 nM in test [1], 135 nM in test [2] and 155 nM in the test on HT. Further, the IC50 in test [3] turned out to be 32 nM.

Consider `CC(C)c1n[nH]c2c(NCc3ccc(-c4ccccn4)cc3)nc(SCC(C)(C)O)nc12`, for which the GI50 in test [1] is 610 nM; in test [2], 477 nM; in the test on HT it was 507 nM. Also, the IC50 in test [3] was 30 nM.

For the compound `CC(C)c1n[nH]c2c(NCc3ccc(-c4ccccn4)cc3)nc(SCCO)nc12`, the figures for the GI50 (in test [1]; in test [2]; in the test on HT) were 50 nM, 40 nM and 48 nM, respectively. For the same compound, the IC50 in test [3] came to 3 nM.

On to `CC(C)c1n[nH]c2c(NCc3ccc(-c4ccccn4)cc3)nc(SCC(O)CN)nc12` (racemic), for which the GI50 in test [1] is 55 nM; in test [2], 64 nM; in the test with HT, 55 nM. In addition, the half-maximal inhibitory concentration (IC50) in test [3] amounted to 31 nM.

For the compound `C=CCSc1nc(NCc2ccc(-c3ccccn3)cc2)c2[nH]nc(C(C)C)c2n1`, the GI50 was 858 nM in test [1], 923 nM in test [2] and 1000 nM with HT. The IC50 in test [3] was determined as 100 nM.

As to `CCC(O)CSc1nc(NCc2ccc(-c3ccccn3)cc2)c2[nH]nc(C(C)C)c2n1` (configuration not stated), the figures for the GI50 (in test [1]; in test [2]; in the test with HT) were 280 nM, 427 nM and 273 nM, respectively. Besides, the IC50 in test [3] is 39 nM.

With `CC(C)c1n[nH]c2c(NCc3ccc(-c4ccccn4)cc3)nc(SC3CCCC3O)nc12` (configuration not stated), the GI50 was 373 nM in test [1], 450 nM in test [2] and 567 nM in the test with HT. For the same compound, in test [3], the half-inhibitory concentration (IC50) amounted to 52 nM.

In the case of `CC(C)c1n[nH]c2c(NCc3ccc(-c4ccccn4)cc3)nc(SC3CCCCC3N)nc12` (configuration not stated), the GI50 in test [1] was 136 nM; in test [2] it was 157 nM; in the test on HT, 139 nM. The IC50 in test [3] turned out to be 52 nM.

Take `CC(C)c1n[nH]c2c(NCc3ccc(-c4ccccn4)cc3)nc(SCC(O)CN3CCOCC3)nc12` (configuration not stated): the figures for the GI50 (in test [1]; in test [2]; with HT) were 200 nM, 243 nM and 200 nM, respectively. Also, the IC50 in test [3] came out at 156 nM.

Turning to `CC(C)c1n[nH]c2c(NCc3ccc(-c4ccccn4)cc3)nc(SCC(N)=O)nc12`, the GI50 in test [1] is 163 nM; in test [2] it was 197 nM; with HT, 192 nM. The IC50 in test [3] stood at 27 nM.

On to `CC(C)c1n[nH]c2c(NCc3ccc(-c4ccccn4)cc3)nc(SCCCO)nc12`, for which the figures for the GI50 (in test [1]; in test [2]; with HT) were 102 nM, 89 nM and 109 nM, respectively. Besides, in test [3], the IC50 turned out to be 21 nM.

As to `CC(C)c1n[nH]c2c(NCc3ccc(-c4ccccn4)cc3)nc(SCC(C)(C)N)nc12`, the GI50 in test [1] was 100 nM; in test [2], 64 nM; with HT it was 85 nM. Also, the IC50 in test [3] came to 20 nM.

As to `CC(C)c1n[nH]c2c(NCc3ccc(-c4ccccn4)cc3)nc(SCCC(N)=O)nc12`, the GI50 is 84 nM in test [1], 81 nM in test [2] and 120 nM in the test on HT. The IC50 in test [3] is 19 nM.

Take `CC(C)c1n[nH]c2c(NCc3ccc(-c4ccccn4)cc3)nc(SCCCN)nc12`: the GI50 was 151 nM in test [1], 156 nM in test [2] and 120 nM with HT. Further, the IC50 in test [3] turned out to be 22 nM.

As for `CCC(CO)Sc1nc(NCc2ccc(-c3ccccn3)cc2)c2[nH]nc(C(C)C)c2n1` (configuration not stated), the GI50 in test [1] was 181 nM; in test [2], 119 nM; with HT, 255 nM. Moreover, the IC50 in test [3] was 150 nM.

Turning to `CC(C)c1n[nH]c2c(NCc3ccc(-c4ccccn4)cc3)nc(SCC(O)C(F)(F)F)nc12` (configuration not stated), the GI50 was 585 nM in test [1], 641 nM in test [2] and 690 nM in the test on HT. In addition, in test [3], the IC50 is 132 nM.

In the case of `CC(C)c1n[nH]c2c(NCc3ccc(-c4ccccn4)cc3)nc(SCC3CNC(=O)O3)nc12` (configuration not stated), the GI50 is 53 nM in test [1], 69 nM in test [2] and 80 nM in the test with HT. For the same compound, the IC50 in test [3] came out at 19 nM.

On to `CC(C)c1n[nH]c2c(NCc3ccc(-c4ccccn4)cc3)nc(SCC(N)CN)nc12` (configuration not stated), for which the GI50 is 780 nM in test [1], 770 nM in test [2] and 480 nM in the test on HT. Further, the IC50 in test [3] is 12 nM.

For `CC(C)c1n[nH]c2c(NCc3ccc(-c4ccccn4)cc3)nc(SC(C)C(C)O)nc12` (configuration not stated), the concentration for 50% growth inhibition (GI50) in test [1] was 141 nM; in test [2], 160 nM; with HT, 190 nM. Moreover, the IC50 in test [3] stood at 3 nM.

Turning to `CC(C)c1n[nH]c2c(NCc3ccc(-c4ccccn4)cc3)nc(SC[C@H](O)CN)nc12`, the GI50 was 99 nM in test [1], 51 nM in test [2] and 63 nM with HT. In addition, in test [3], the IC50 amounted to 11 nM.

As to `CC(C)c1n[nH]c2c(NCc3ccc(-c4ccccn4)cc3)nc(SCCNC(N)=O)nc12`, the GI50 in test [1] is 198 nM; in test [2], 136 nM; with HT, 240 nM. In test [3], the IC50 worked out at 18 nM.

As for `CC(C)c1n[nH]c2c(NCc3ccc(-c4ccccn4)cc3)nc(SCC(O)CO)nc12` (configuration not stated), the GI50 in test [1] is 22 nM; in test [2] it was 10 nM; with HT, 21 nM. The IC50 in test [3] was 10 nM.

With `CC(O)CSc1nc(NCc2ccc(-c3ccccn3)cc2)c2[nH]nc(C(C)C)c2n1` (configuration not stated), the GI50 in test [1] is 152 nM; in test [2], 81 nM; in the test on HT, 62 nM. The IC50 in test [3] came out at 12 nM.

Consider `CC(C)c1n[nH]c2c(NCc3ccc(-c4ccccn4)cc3)nc(SCCN(C)C)nc12`, for which the GI50 in test [1] is 61 nM; in test [2], 93 nM; with HT it was 54 nM. Besides, the concentration for half-maximal inhibition (IC50) in test [3] worked out at 77 nM.

With `CC(C)c1n[nH]c2c(NCc3ccc(-c4ccccn4)cc3)nc(S)nc12`, the GI50 in test [1] was 3240 nM; in test [2], 2180 nM; in the test on HT, 2760 nM. For the same compound, in test [3], the IC50 came to 558 nM.

Take `C=CC(=O)N1CCC[C@@H](n2nc(-c3ccc(Oc4ccccc4)cc3)c3c(N)ncnc32)C1` [IBRUTINIB]: the GI50 in test [1] was 18900 nM; in test [2], 10700 nM; with HT it was 15900 nM.

Regarding `CC(C)c1n[nH]c2c(NCc3ccc(-c4ccccn4)cc3)nc(SCCNC(=N)N)nc12`, the GI50 was 812 nM in test [1], 390 nM in test [2] and 390 nM in the test with HT. Besides, the IC50 in test [3] came to 30 nM.

With `CC[C@H](CO)Nc1nc(NCc2ccc(-c3ccccn3)cc2)c2ncn(C(C)C)c2n1`, the GI50 in test [1] was 307 nM; in test [2] it was 202 nM; in the test with HT, 263 nM. The IC50 in test [4] worked out at 26100 nM; on CDK9/cyclin T1 it was 272 nM.

The term GI50 denotes the concentration giving 50% growth inhibition. The IC50 is the concentration that gives 50% inhibition.
